Experimental data taken from PMC7935786 (Cancer Science, 2021).
“And” between values parts separate entries of the source, which are not always exact repeats. Identical values can stand only once. “Also recorded” adds a separate entry of the source.

System: Japanese patients with relapsed or refractory B‐NHL
Test: Phase I study: safety, adverse events and DLT
Type: in vivo, human
Summary of the method: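 Patients received 800 mg orally once in a 4-day cycle 0, then 800 mg BID in 28-day cycles; reduction to 600 then 400 mg BID permitted. AEs graded by CTCAE v4.03, with hematology, chemistry, urinalysis, vital signs, 12-lead ECG and LVEF by echo/MUGA. DLT assessed over cycles 0–1 in patients completing both with ≥75% cycle-1 compliance, or having DLT. Safety set: ≥1 dose.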

**Q.** Which “Anemia, all TEAEs, Grade ≥3” value (800 mg BID, n = 7) does the source give for `CCN(c1cc(-c2ccc(CN3CCOCC3)cc2)cc(C(=O)NCc2c(C)cc(C)[nH]c2=O)c1C)C1CCOCC1` [Tazemetostat] here?
**A.** The value was 1 (14.3) patients (%).

**Q.** What about the “Anemia, all TEAEs, all grades” value (800 mg BID, n = 7) of the same molecule?
**A.** The value was 2 (28.6) patients (%).

**Q.** And the “Anemia, treatment‐related TEAEs, Grade ≥3” value (800 mg BID, n = 7)?
**A.** Its value is 1 (14.3) patients (%).

**Q.** What about the “Anemia, treatment‐related TEAEs, all grades” value (800 mg BID, n = 7) of the same molecule?
**A.** Its value is 2 (28.6) patients (%).

**Q.** And the “Blood creatinine increased, all TEAEs, Grade ≥3” value (800 mg BID, n = 7)?
**A.** Its value is 0 (0.0) patients (%).

**Q.** And the “Blood creatinine increased, all TEAEs, all grades” value (800 mg BID, n = 7)?
**A.** The value was 2 (28.6) patients (%).

**Q.** What about the “Blood creatinine increased, treatment‐related TEAEs, Grade ≥3” value (800 mg BID, n = 7) of the same molecule?
**A.** The value was 0 (0.0) patients (%).

**Q.** What about the “Blood creatinine increased, treatment‐related TEAEs, all grades” value (800 mg BID, n = 7) of the same molecule?
**A.** The value was 1 (14.3) patients (%).

**Q.** What about the “Constipation, all TEAEs, Grade ≥3” value (800 mg BID, n = 7) of the same molecule?
**A.** The value was 0 (0.0) patients (%).

**Q.** What about the “Constipation, all TEAEs, all grades” value (800 mg BID, n = 7) of the same molecule?
**A.** Its value is 3 (42.9) patients (%).

**Q.** What about the “Constipation, treatment‐related TEAEs, Grade ≥3” value (800 mg BID, n = 7) of the same molecule?
**A.** Its value is 0 (0.0) patients (%).

**Q.** What about the “Constipation, treatment‐related TEAEs, all grades” value (800 mg BID, n = 7) of the same molecule?
**A.** The value was 1 (14.3) patients (%).

**Q.** What about the “Dry eye, all TEAEs, Grade ≥3” value (800 mg BID, n = 7) of the same molecule?
**A.** Its value is 0 (0.0) patients (%).

**Q.** And the “Dry eye, all TEAEs, all grades” value (800 mg BID, n = 7)?
**A.** The value was 2 (28.6) patients (%).

**Q.** What about the “Dry eye, treatment‐related TEAEs, Grade ≥3” value (800 mg BID, n = 7) of the same molecule?
**A.** The value was 0 (0.0) patients (%).

**Q.** And the “Dry eye, treatment‐related TEAEs, all grades” value (800 mg BID, n = 7)?
**A.** Its value is 0 (0.0) patients (%).

**Q.** And the “Dry skin, all TEAEs, Grade ≥3” value (800 mg BID, n = 7)?
**A.** The value was 0 (0.0) patients (%).

**Q.** And the “Dry skin, all TEAEs, all grades” value (800 mg BID, n = 7)?
**A.** Its value is 2 (28.6) patients (%).

**Q.** What about the “Dry skin, treatment‐related TEAEs, Grade ≥3” value (800 mg BID, n = 7) of the same molecule?
**A.** The value was 0 (0.0) patients (%).

**Q.** What about the “Dry skin, treatment‐related TEAEs, all grades” value (800 mg BID, n = 7) of the same molecule?
**A.** Its value is 2 (28.6) patients (%).

**Q.** What about the “Dysgeusia, all TEAEs, Grade ≥3” value (800 mg BID, n = 7) of the same molecule?
**A.** Its value is 0 (0.0) patients (%).

**Q.** And the “Dysgeusia, all TEAEs, all grades” value (800 mg BID, n = 7)?
**A.** Its value is 3 (42.9) patients (%).

**Q.** What about the “Dysgeusia, treatment‐related TEAEs, Grade ≥3” value (800 mg BID, n = 7) of the same molecule?
**A.** Its value is 0 (0.0) patients (%).

**Q.** And the “Dysgeusia, treatment‐related TEAEs, all grades” value (800 mg BID, n = 7)?
**A.** The value was 3 (42.9) patients (%).

**Q.** And the “Fatigue, all TEAEs, Grade ≥3” value (800 mg BID, n = 7)?
**A.** The value was 1 (14.3) patients (%).

**Q.** And the “Fatigue, all TEAEs, all grades” value (800 mg BID, n = 7)?
**A.** Its value is 2 (28.6) patients (%).

**Q.** What about the “Fatigue, treatment‐related TEAEs, Grade ≥3” value (800 mg BID, n = 7) of the same molecule?
**A.** Its value is 1 (14.3) patients (%).

**Q.** And the “Fatigue, treatment‐related TEAEs, all grades” value (800 mg BID, n = 7)?
**A.** The value was 2 (28.6) patients (%).

**Q.** What about the “Insomnia, all TEAEs, Grade ≥3” value (800 mg BID, n = 7) of the same molecule?
**A.** The value was 0 (0.0) patients (%).

**Q.** And the “Insomnia, all TEAEs, all grades” value (800 mg BID, n = 7)?
**A.** Its value is 2 (28.6) patients (%).

**Q.** And the “Insomnia, treatment‐related TEAEs, Grade ≥3” value (800 mg BID, n = 7)?
**A.** The value was 0 (0.0) patients (%).

**Q.** And the “Insomnia, treatment‐related TEAEs, all grades” value (800 mg BID, n = 7)?
**A.** Its value is 1 (14.3) patients (%).

**Q.** And the “Leukopenia, all TEAEs, Grade ≥3” value (800 mg BID, n = 7)?
**A.** Its value is 1 (14.3) patients (%).

**Q.** And the “Leukopenia, all TEAEs, all grades” value (800 mg BID, n = 7)?
**A.** Its value is 2 (28.6) patients (%).

**Q.** And the “Leukopenia, treatment‐related TEAEs, Grade ≥3” value (800 mg BID, n = 7)?
**A.** Its value is 0 (0.0) patients (%).

**Q.** And the “Leukopenia, treatment‐related TEAEs, all grades” value (800 mg BID, n = 7)?
**A.** Its value is 1 (14.3) patients (%).

**Q.** And the “Muscle spasms, all TEAEs, Grade ≥3” value (800 mg BID, n = 7)?
**A.** The value was 0 (0.0) patients (%).

**Q.** And the “Muscle spasms, all TEAEs, all grades” value (800 mg BID, n = 7)?
**A.** Its value is 2 (28.6) patients (%).

**Q.** And the “Muscle spasms, treatment‐related TEAEs, Grade ≥3” value (800 mg BID, n = 7)?
**A.** The value was 0 (0.0) patients (%).

**Q.** And the “Muscle spasms, treatment‐related TEAEs, all grades” value (800 mg BID, n = 7)?
**A.** The value was 2 (28.6) patients (%).

**Q.** What about the “Nasopharyngitis, all TEAEs, Grade ≥3” value (800 mg BID, n = 7) of the same molecule?
**A.** The value was 0 (0.0) patients (%).

**Q.** What about the “Nasopharyngitis, all TEAEs, all grades” value (800 mg BID, n = 7) of the same molecule?
**A.** The value was 5 (71.4) patients (%).

**Q.** And the “Nasopharyngitis, treatment‐related TEAEs, Grade ≥3” value (800 mg BID, n = 7)?
**A.** The value was 0 (0.0) patients (%).

**Q.** And the “Nasopharyngitis, treatment‐related TEAEs, all grades” value (800 mg BID, n = 7)?
**A.** The value was 0 (0.0) patients (%).

**Q.** What about the “Neutropenia, all TEAEs, Grade ≥3” value (800 mg BID, n = 7) of the same molecule?
**A.** Its value is 1 (14.3) patients (%).

**Q.** And the “Neutropenia, all TEAEs, all grades” value (800 mg BID, n = 7)?
**A.** The value was 2 (28.6) patients (%).

**Q.** What about the “Neutropenia, treatment‐related TEAEs, Grade ≥3” value (800 mg BID, n = 7) of the same molecule?
**A.** The value was 0 (0.0) patients (%).

**Q.** What about the “Neutropenia, treatment‐related TEAEs, all grades” value (800 mg BID, n = 7) of the same molecule?
**A.** The value was 1 (14.3) patients (%).

**Q.** What about the “Rash, all TEAEs, Grade ≥3” value (800 mg BID, n = 7) of the same molecule?
**A.** The value was 0 (0.0) patients (%).

**Q.** And the “Rash, all TEAEs, all grades” value (800 mg BID, n = 7)?
**A.** Its value is 2 (28.6) patients (%).

**Q.** And the “Rash, treatment‐related TEAEs, Grade ≥3” value (800 mg BID, n = 7)?
**A.** Its value is 0 (0.0) patients (%).

**Q.** And the “Rash, treatment‐related TEAEs, all grades” value (800 mg BID, n = 7)?
**A.** Its value is 2 (28.6) patients (%).

**Q.** What about the “Stomatitis, all TEAEs, Grade ≥3” value (800 mg BID, n = 7) of the same molecule?
**A.** Its value is 0 (0.0) patients (%).

**Q.** What about the “Stomatitis, all TEAEs, all grades” value (800 mg BID, n = 7) of the same molecule?
**A.** Its value is 2 (28.6) patients (%).

**Q.** And the “Stomatitis, treatment‐related TEAEs, Grade ≥3” value (800 mg BID, n = 7)?
**A.** The value was 0 (0.0) patients (%).

**Q.** What about the “Stomatitis, treatment‐related TEAEs, all grades” value (800 mg BID, n = 7) of the same molecule?
**A.** Its value is 2 (28.6) patients (%).

**Q.** And the “Thrombocytopenia, all TEAEs, Grade ≥3” value (800 mg BID, n = 7)?
**A.** Its value is 2 (28.6) patients (%).

**Q.** What about the “Thrombocytopenia, all TEAEs, all grades” value (800 mg BID, n = 7) of the same molecule?
**A.** Its value is 3 (42.9) patients (%).

**Q.** And the “Thrombocytopenia, treatment‐related TEAEs, Grade ≥3” value (800 mg BID, n = 7)?
**A.** Its value is 2 (28.6) patients (%).

**Q.** And the “Thrombocytopenia, treatment‐related TEAEs, all grades” value (800 mg BID, n = 7)?
**A.** The value was 3 (42.9) patients (%).

**Q.** And the “dose‐limiting toxicity (DLT)” value (cycles 0 and 1, six evaluable patients, 800 mg BID)?
**A.** The value was “No DLTs; also recorded: did not observe any DLT”.

**Q.** And the AE anemia (n = 7)?
**A.** The AE anemia was 29%.

**Q.** And the AE constipation (n = 7)?
**A.** Its AE constipation is 42.9%.

**Q.** And the AE dry skin (n = 7)?
**A.** The AE dry skin was 29%.

**Q.** And the AE dysgeusia (n = 7)?
**A.** Its AE dysgeusia is 42.9% and 43%.

**Q.** And the AE fatigue (n = 7)?
**A.** The AE fatigue was 29%.

**Q.** And the “AE leading to dose reduction” value (n = 7)?
**A.** The value was 14.3%.

**Q.** And the AE nasopharyngitis (n = 7)?
**A.** Its AE nasopharyngitis is 71.4%.

**Q.** What about the AE rash (n = 7) of the same molecule?
**A.** Its AE rash is 29%.

**Q.** What about the AE stomatitis (n = 7) of the same molecule?
**A.** Its AE stomatitis is 29%.

**Q.** What about the AE thrombocytopenia (n = 7) of the same molecule?
**A.** Its AE thrombocytopenia is 42.9% and 43%.

**Q.** And the “AEs leading to dose interruption” value (n = 7)?
**A.** Its value is 57.1%.
